Data on three compounds can be found in ChEMBL document CHEMBL4196053, “Endoperoxide-8-aminoquinoline hybrids as dual-stage antimalarial agents with enhanced metabolic stability” (Eur J Med Chem, 2018).

The CC50 is the concentration giving 50% cytotoxicity. By EC50 is commonly meant the concentration giving half of the maximal effect. Lower therefore signals a more potent agent. The half-life is the time needed for the level to fall by half in the phase considered.

Each structure is given as a SMILES string. Active and inactive are the calls of the source.

Series [1] can be described thus: Cytotoxicity against human Caco2 cells assessed as reduction in cell viability after 72 hrs by neutral red dye based assay. The note with it: Caco-2 cells. In short, it runs like this: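 CaCo-2 cells grown in RPMI-1640 with 10% FBS and antibiotic-antimycotic at 37°C, 5% CO2. Exposed once confluent for 72 h to compound diluted in medium, organic solvent ≤1%. Medium then removed and cells washed with PBS.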

The subject of series [2] is Plasmodium falciparum. Nature of the series: Antiplasmodial activity against chloroquine resistant Plasmodium falciparum W2 erythrocytic ring stage after 48 hrs using hypoxanthine by flow cytometric analysis. The class given is functional, organism-based. To be noted: W2, 48 h. Put shortly:
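Ring-stage W2 P. falciparum synchronized with 5% sorbitol, about 1% parasitemia in human erythrocytes. Cells fixed in 2% formaldehyde, stained with 1 nM YOYO-1, infected cells counted by flow cytometry. IC50 taken against untreated controls; two experiments, four replicates each.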
(In general: A flow cytometer gives signals particle by particle.)

The subject of series [3] is Plasmodium berghei. Nature of the series: Antiplasmodial activity against luciferase expressing Plasmodium berghei sporozoites infected in human HuH7 cells at 2 uM preincubated for 1 hr followed by parasite infection measured after 48 hrs by bioluminescence analysis relative to control. Format: functional. Put shortly:
(§1)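 Huh-7 hepatoma cells (1.0 × 10^4/well) seeded the day before. Compound-containing medium added about 1 h before infection with fresh firefly luciferase-expressing P. berghei sporozoites from Anopheles stephensi salivary glands, then spun 1700 g for 5 min. DMSO vehicle in controls. Parasite load read by bioluminescence 48 h post-infection. Initial screen at fixed concentrations; EC50 from nonlinear regression of normalized dose-response data.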

Series [4] deals with Plasmodium berghei. Nature of the series: Antiplasmodial activity against luciferase expressing Plasmodium berghei sporozoites infected in human HuH7 cells at 10 uM preincubated for 1 hr followed by parasite infection measured after 48 hrs by bioluminescence analysis relative to control. Format: functional. Put shortly: as §1
For series [5], the system named is Huh-7. Nature of the series: Cytotoxicity against human HuH7 cells assessed as reduction in cell viability at 10 uM after 48 hrs by Alamar blue assay. Format: cell-based. To be noted: huh-7, 48 h. Put shortly:
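Huh-7 cells seeded and infected with P. berghei sporozoites as in the liver-stage assay, with compound added about 1 h before infection and DMSO vehicle in controls. Host cell viability read by AlamarBlue fluorescence 48 h post-infection.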
(In general: The colour change of resazurin is a common sign of viable cells or microbes.)

Series [6] has as its system Plasmodium berghei. Nature of the series: Antiplasmodial activity against luciferase expressing Plasmodium berghei infected in human HuH7 cells preincubated for 1 hr followed by parasite infection measured after 48 hrs by bioluminescence analysis. Format: functional, organism-based. The note with it: Huh-7. In short, it runs like this: as §1
The nature of series [7]: Intrinsic clearance in rat liver microsomes assessed per mg protein at […] in presence of NADPH by HPLC analysis. To be noted: read-out: CLH. Format: ADME, microsome. A general note: Liver microsomes are vesicles of endoplasmic reticulum, rich in cytochrome P450 enzymes.
Series [8] can be described thus: Selectivity index, ratio of CC50 for human Caco2 cells to IC50 for chloroquine resistant Plasmodium falciparum W2 erythrocytic ring stage. The class given is toxicity. The note with it: Caco-2 cells, read-out: Ratio CC50/IC50.
Series [9] can be described thus: Half life in rat liver microsomes at […] in presence of NADPH by HPLC analysis. The class given is ADME, microsome.

In the case of `COc1cc(NC(C)CCCNC(=O)C2CCC3(CC2)OOC2(OO3)C3CC4CC(C3)CC2C4)c2ncccc2c1-c1ccc(C(F)(F)F)cc1` (configuration not stated), the CC50 at 72 h in series [1] is over 50000 nM. The EC50 stood at 60 nM in series [2] and 4120 nM in series [6]. Also, the Activity in [3] is recorded as over 50%; in [5], “Non-Toxic”. In addition, the outcome in series [4] was Active. For the same compound, the microsomal CLint in [7] stood at 13.9 µL/min/mg. Moreover, in [8], the selectivity ratio was over 1000. Further, the half-life in [9] came to 1.67 h.
With `COc1cc(NC(C)CCCNC(=O)C2CCC3(CC2)OOC2(OO3)C3CC4CC(C3)CC2C4)c2ncccc2c1-c1ccc(Cl)cc1` (configuration not stated), the CC50 at 72 h in series [1] is over 50000 nM. Further, the EC50 in [2] amounted to 75 nM; in series [6] it was 2810 nM. The results for the Activity in series [3] and in series [5] were over 50% and “Non-Toxic”, respectively. Also, the result in series [4] was Active. Besides, in series [7], the microsomal CLint amounted to 10.7 µL/min/mg. Also, the selectivity ratio in series [8] is over 1000. Besides, in series [9], the half-life was found to be 2.15 h.
In the case of `COc1cc(NC(C)CCCNC(=O)C2CCC3(CC2)OOC2(OO3)C3CC4CC(C3)CC2C4)c2ncccc2c1-c1ccsc1` (configuration not stated), in [1], the CC50 at 72 h was over 50000 nM. Further, the EC50 was found to be 45 nM in [2] and 2110 nM in series [6]. Further, the Activity in [3] is over 50%; in series [5] it was “Non-Toxic”. In [4], the outcome was Active. For the same compound, the microsomal CLint in [7] stood at 37.4 µL/min/mg. Moreover, in series [8], the selectivity ratio was over 600. Further, in series [9], the half-life worked out at 0.617 h.
